# Compounds with a hit are over-represented: about 2.4% of the library has one in this group of screens.
# STAT3 act-1: STAT3 signaling activation; actives 0.91% (n = 190,000); activation (% of control), % at 5.6 µM; U3A cells, IL-6 STAT3-luciferase reporter, luminescence; 100% = signal with IL-6 EC80 alone;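 active = activation above the screen-wide mean of compound activation plus 3 SD, cut at about 130% in these data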;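 also: 0% = background luminescence of wells with medium and substrate only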
#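 Test system: human U3A cells carrying STAT3-luciferase construct; control set: IL-6-only wells as 100% reference; timing: compound pre-incubation 1 h before IL-6, then 6 h stimulation at 37 °C; also added: IL-6 stimulus at 33 ng/mL final; evaluation: % activation versus median of IL-6-stimulated wells; detection: reporter luminescence signal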
# MT stabilizer: stabilizes microtubules in HeLa cells. actives 0.83% (n = 200,000). AID 2205. HeLa tubulin immunostaining HCS, 24 h; share of cells brighter than vehicle mean+2SD. % tubulin-high responders, % at 10 µM;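 active = plate Z-score above 3 for both tubulin-high and condensed-nucleus cell shares, with cell loss under 80%, at 10 µM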;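 also: anti alpha tubulin signal scored within the nucleus-defined area of each cell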
# bCat nuc transl: alters nuclear translocation of beta-catenin in HeLa cells; AID 1665; actives 0.3% (n = 190,000); immunofluorescence imaging; nuclear translocation activity, % at 5 µM;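 active = nuclear translocation activity above 50% at 5 µM, with a well cell count of 50 or more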;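 also: per-cell ratio of nuclear to cytoplasmic median beta-catenin stain intensity; plate controls were DMSO negative control for no effect and GSK-3 inhibitor IX positive control for full effect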
#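 System: HeLa cells, endogenous beta-catenin; compound dosing: 5 µM primary single dose, 0.1% DMSO, 0.02–20 µM confirmation series; incubation: 24 h compound exposure at 37°C, 5% CO2; signal: beta-catenin immunofluorescence imaging with DAPI; evaluation: % activation, nuclear-to-cytoplasmic median beta-catenin signal ratio per cell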
# STAT1 inh: reduces IFN-gamma driven STAT1 reporter signal; NIH 3T3 STAT1-luciferase reporter, luminescence; actives 0.35% (n = 200,000); inhibition, % at 5.5 µM;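 active = inhibition above a set limit, the mean inhibition across all tested compounds plus 3 SD, cut at about 34% in these data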;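 also: 0% = IFN-gamma with DMSO and 100% = IFN-gamma with 300 µM nifuroxazide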
# STAT3 blocker: STAT3 signaling inhibition; U3A cells, IL-6 STAT3-luciferase reporter, luminescence; host cell line lacks STAT1; inhibition, % at 5.5 µM; actives 0.89% (n = 190,000); AID 862;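 active = inhibition above the mean inhibition across all screened compounds plus 3 SD, cut at about 44% in these data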;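 also: 0% = DMSO only wells and 100% = 100 µM nifuroxazide control wells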
# STAT3 act-2: STAT3 activation, confirmation assay. shares compounds with STAT3 act-1. actives 64% (n = 1,200). AID 1267. U3A STAT3-luciferase reporter, IL-6 potentiation, luminescence; U3A cells lack STAT1; 100 means same as IL-6 alone. potentiation (% of control), % at 5.7 µM;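 active = percent activation of the STAT3 luciferase reporter above a set limit taken from the earlier primary screen, cut at about 130% in these data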;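 also: 0% = background signal of medium plus substrate and 100% = median of IL-6 with DMSO wells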
# NFkB act 2: counter-screen for STAT3 activators: NF-kappaB activation; activation (% of control), % at 5.7 µM; human cells, NF-kappaB reporter activation; AID 1309; actives 11% (n = 1,200); shares compounds with STAT3 act-1; in the data active = activation above about 120%;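 also: reporter induced by TNF-alpha stimulation; 100% = median of stimulated DMSO wells and 0% = no signal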
# STAT1 act: counter-screen for STAT3 activators: STAT1 activation. activation (% of control), % at 5.7 µM. AID 1318. shares compounds with STAT3 act-1. actives 13% (n = 1,200). NIH 3T3 STAT1-luciferase reporter, IFN-gamma, luminescence;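 active = activation above the solvent-only control well mean plus 3 SD, set per screening run, cut at about 120% in these data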;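 also: 100% = IFN-gamma with DMSO median signal so 100% means no change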
# * = called active by the depositor; . = not tested or not shown.
SMILES,STAT3 act-1,MT stabilizer,bCat nuc transl,STAT1 inh,STAT3 blocker,STAT3 act-2,NFkB act 2,STAT1 act
CCOc1ccccc1C1C2=C(COC2=O)Nc2cc3c(cc21)OCO3 (stereo unspecified),141.2*,7.2,1.5,-11.3,-30.8,103.4,131.2*,94.5
Cc1cc(C)nc(SC2CCCCC2O)n1 (stereo unspecified),135.8*,3.9,0.5,4.7,-41.4,112.3,96.9,99.0
Cc1c(C#N)c2ccccc2n1CC(=O)O,158.8*,2.7,.,6.1,-62.8,161.4*,102.5,108.1
CCCCn1c(=NC(=O)c2ccco2)c(C(=O)OCC)cc2c(=O)n3ccccc3nc21,94.0,2.6,4.9,-1.4,9.4,.,.,.
Cc1cccc(NC2=C/C(=N/S(=O)(=O)c3cccs3)c3ccccc3C2=O)c1,115.5,37.6,-2.0,3.0,-7.9,.,.,.
Cc1ccc2nc(SCc3nnc(-c4ccccc4Br)o3)[nH]c2c1,139.6*,2.9,0.6,-1.5,-45.4,123.5,100.4,99.5
N#Cc1ccc(OCC(=O)Nc2ccccc2NS(=O)(=O)c2cccs2)cc1,105.7,1.8,-1.0,7.4,-4.2,.,.,.
O=C(NC(=S)Nc1cccc(O)c1)c1ccco1,.,.,-0.4,.,.,.,.,.
Cc1cccc(NS(=O)(=O)c2ccc(C)c(C(=O)OCC(=O)Nc3cc(C)on3)c2)c1,140.1*,2.0,0.4,7.8,-43.3,139.7*,105.9,101.3
COc1ccc(CCNC(=O)COC(=O)CCC(=O)c2ccc(F)cc2)cc1,99.2,5.4,-2.3,8.5,8.7,.,.,.
CC(C)C(=O)Nc1cccc(-c2nc3ccccc3o2)c1,84.4,3.9,2.8,-24.0,21.5,.,.,.
COc1cc2c(cc1NC(=O)c1cccnc1)oc1ccccc12,109.1,2.3,.,-27.7,-10.6,.,.,.
COc1ccc(/C=C2\SC(=S)N(CCCC(=O)Nc3ccccn3)C2=O)cc1OC,96.9,1.5,-1.3,10.5,5.9,.,.,.
O=C(CN1C(=O)/C(=C/c2c(F)cccc2Cl)Oc2ccccc21)NCc1ccco1,153.9*,19.4*,3.2,7.9,-60.8,187.3*,99.0,95.6
CCOc1ccccc1C(=O)Nn1c(C2CCC2)nc2ccccc2c1=O,162.0*,1.8,1.1,-2.9,-70.0,158.3*,98.2,99.2
Cc1cc(Cl)c(S(=O)(=O)N2CCN(c3ccccn3)CC2)cc1OCC(N)=O,93.4,2.1,2.3,9.7,12.8,.,.,.
Cc1cc(-c2nc3c4c5c(sc4[nH]c(=O)n3n2)CCC5)c(C)o1,151.3*,2.1,4.3,2.0,-57.1,134.3*,97.5,93.9
COc1cc(NC(=O)C/C(C)=N/NC(=O)C(=O)NCCO)c(OC)cc1Cl,.,.,0.7,.,.,.,.,.
CSc1ncc(CO)n1Cc1ccccc1,98.5,3.3,0.8,2.2,7.3,.,.,.
COc1ccc(OC)c(NC(=S)N2CCC(C(O)(c3ccccc3)c3ccccc3)CC2)c1,98.7,7.1,3.6,-13.8,4.3,.,.,.
CCCc1cc(=O)[nH]c(SCC(=O)c2c[nH]c3ccccc23)n1,143.0*,1.6,-0.7,8.6,-36.1,123.0,101.7,104.3
CCCNC(=O)Cn1c2ccccc2c2nc(=O)cc(C)n21,169.9*,1.5,-6.5,5.0,-71.0,158.3*,101.5,94.0
O=C1OCC2=C1C(c1ccc(F)cc1)c1cc3c(cc1N2)OCO3 (stereo unspecified),136.2*,6.9,74.3*,0.0,-36.1,108.3,153.3*,105.7
Cc1ccc(-c2nc(N)n(C(=O)c3cccs3)n2)cc1,147.9*,2.7,-0.4,6.6,-39.0,127.9,99.9,89.2
COc1ccc(OC(=O)c2ccc3nsnc3c2)cc1,100.0,1.6,.,6.7,0.2,.,.,.
SMILES,STAT3 act-1,MT stabilizer,bCat nuc transl,STAT1 inh,STAT3 blocker,STAT3 act-2,NFkB act 2,STAT1 act
CC(=O)c1ccc(N2CCN(C(=S)NCCCN(C)C)CC2)cc1,100.4,5.5,0.2,6.0,1.9,.,.,.
Cc1ccccc1C1c2[nH]c3ccccc3c2CCN1C(=O)c1ccc(=O)n(C)n1 (stereo unspecified),162.9*,2.5,-4.4,9.6,-65.5,168.8*,103.3,97.6
Cc1cccc2sc(NC(=O)CSc3nc4ccccc4o3)nc12,136.4*,1.9,2.1,9.0,-43.5,115.2,102.2,94.0
O=C(Nc1ccc(OC(F)(F)F)cc1)c1ccc2nccnc2c1,78.8,3.8,0.3,-12.4,28.6,.,.,.
Nc1ccc(Cc2nc3cc4ccccc4cc3[nH]2)cc1,136.1*,1.0,10.8,-12.9,-39.3,143.0*,113.1,130.4*
CC(C)OC(=O)c1cccnc1SCc1cc(=O)n2ccccc2n1,144.2*,2.9,-6.9,3.4,-47.7,126.8,105.3,103.9
CC(=O)Nc1ccc(S(=O)(=O)NNC(=O)c2cc3c4ccccc4n(C)c3s2)cc1,138.7*,2.9,4.2,4.2,-36.9,142.2*,105.9,111.1
COCCCNc1nc2ccccc2nc1NS(=O)(=O)c1ccc(C)cc1C,.,.,1.3,.,.,.,.,.
C/C(O)=C(\N=Nc1cc(C)ccc1O)C(N)=O,143.0*,3.3,1.3,5.3,-46.0,174.9*,129.0*,135.6*
COC(=O)CN1C(=O)N/C(=C/c2cc(OC)c(OC)cc2C)C1=O,108.6,2.6,0.6,-1.1,-2.6,.,.,.
Fc1ccc(-c2nc(-c3cccs3)no2)cc1,.,.,0.1,.,.,.,.,.
Nn1c(=O)[nH]c2c([nH]c3ccccc32)c1=O,147.1*,7.5,-0.5,17.8,-44.9,151.6*,102.5,89.9
N#C/C(=C\c1ccc(C(=O)O)cc1)c1ccccn1,103.9,3.2,-1.8,4.1,6.4,.,.,.
Cc1cc(NC(=O)CSc2nncn2N)no1,97.4,1.4,-0.1,-2.4,14.2,.,.,.
Cc1cccc2c1NC(=O)/C2=C\C(=O)c1cccs1,147.5*,2.1,-3.0,2.6,-47.2,136.3*,106.9,92.3
O=C1C2C3C=CC(C3)C2C(=O)N1CNc1ccccn1 (stereo unspecified),139.6*,2.5,-1.9,-1.1,-46.4,101.0,110.7,103.3
Cn1c(=O)[nH]c(=O)c2c1nc(CN1CCN(c3cccc(Cl)c3)CC1)n2CCc1ccccc1,103.3,3.2,-1.0,6.2,-0.1,.,.,.
CCNC(=O)c1ccc(C2SCC(=O)N2CCc2ccccc2)cc1 (stereo unspecified),80.8,2.2,-2.7,2.1,25.9,.,.,.
O=C(O)c1ccc(NC2=C/C(=N/S(=O)(=O)c3ccccc3)c3ccccc3C2=O)cc1,155.1*,1.7,-1.5,19.1,-54.8,130.9,99.3,101.3
Cc1ccccc1Cn1c(=N)n(CC(O)c2ccco2)c2ccccc21 (stereo unspecified),108.1,2.1,0.0,5.7,-4.3,.,.,.

# Screening data deposited in PubChem by several laboratories.
